Test results taken from ChEMBL document CHEMBL1240350, “In vitro activity of CEM-101 against Streptococcus pneumoniae and Streptococcus pyogenes with defined macrolide resistance mechanisms” (Antimicrob Agents Chemother, 2010).
≈ marks a conversion by molar mass, not a printed value.

Tests used:
Streptococcus pneumoniae [1] = experiment: Antibacterial activity against macrolide-resistant Streptococcus pneumoniae 3665 harboring mef(A) gene after 26 passages and 10 compound-free subculturing by retest method; type: functional
Streptococcus pneumoniae [2] = experiment: Antibacterial activity against macrolide-susceptible Streptococcus pneumoniae 7127 harboring S20N mutation in L4 ribosomal protein and A105V mutation in L22 ribosomal protein after 16 passages and 10 compound-free subculturing by retest method; type: functional
Streptococcus pyogenes [3] = experiment: Antibacterial activity against macrolide-resistant Streptococcus pyogenes 2094 harboring erm(A) gene after 5 passages and 10 compound-free subculturing by retest method
Streptococcus pyogenes [4] = experiment: Antibacterial activity against macrolide-resistant Streptococcus pyogenes 2094 harboring erm(A) gene after 6 passages and 10 compound-free subculturing by retest method
Streptococcus pneumoniae [5] = experiment: Antibacterial activity against Streptococcus pneumoniae harboring mutation in 23S rRNA after overnight incubation by agar dilution method; type: functional
Outline: (§1)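 Clinical isolates collected 1998–2008, with macrolide-resistance genes confirmed by PCR. MICs by agar dilution on Mueller-Hinton agar with 5% sheep blood. Inoculum 10^4 CFU/spot, incubated overnight at 35°C in ambient air. S. pneumoniae ATCC 49619 was the quality-control strain in every run.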

Streptococcus pneumoniae [6] = experiment: Antibacterial activity against macrolide-resistant Streptococcus pneumoniae harboring erm(B) and mef(A) gene after overnight incubation by agar dilution method; type: functional
Outline: (§2)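 Agar dilution MICs on Mueller-Hinton agar with 5% sheep blood. Inoculum 10^4 CFU/spot, incubated overnight at 35°C in ambient air. Clinical S. pneumoniae or group A streptococcal isolates; resistance genotypes (erm(B), erm(A), mef(A)/mef(E)) were assigned by PCR. S. pneumoniae ATCC 49619 served as QC strain in each run. Range, MIC50 and MIC90 reported per phenotype group.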

Streptococcus pneumoniae [7] = experiment: Antibacterial activity against macrolide-susceptible Streptococcus pneumoniae 1077 after 29 passages and 10 compound-free subculturing by retest method; type: functional
Streptococcus pneumoniae [8] = experiment: Antibacterial activity against macrolide-resistant Streptococcus pneumoniae 3009 harboring mutation in 23S rRNA after 20 passages and 10 compound-free subculturing by retest method; type: functional
Streptococcus pneumoniae [9] = experiment: Antibacterial activity against quinolone-resistant Streptococcus pneumoniae after overnight incubation by agar dilution method; type: functional
Outline: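 Agar dilution on Mueller-Hinton agar supplemented with 5% sheep blood. Inoculum 10^4 CFU/spot, incubated overnight at 35°C in ambient air. Test strains were clinical pneumococcal isolates. S. pneumoniae ATCC 49619 was included as the quality control strain in each run. MIC range, MIC50 and MIC90 were reported for each susceptibility category.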

Streptococcus pneumoniae [10] = experiment: Antibacterial activity against macrolide-susceptible Streptococcus pneumoniae 1077 after 15 passages and 10 compound-free subculturing by retest method; type: functional
Streptococcus pneumoniae [11] = experiment: Antibacterial activity against macrolide-susceptible Streptococcus pneumoniae 1077 after 43 passages and 10 compound-free subculturing by retest method; type: functional
Streptococcus pneumoniae [12] = experiment: Antibacterial activity against macrolide-resistant Streptococcus pneumoniae 3009 harboring mutation in 23S rRNA after overnight incubation by agar dilution method; type: functional
Streptococcus pneumoniae [13] = experiment: Antibacterial activity against macrolide-resistant Streptococcus pneumoniae 1635 harboring erm(A) gene after 49 passages and 10 compound-free subculturing by retest method; type: functional
Outline: (§3)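 Multistep selection by daily serial passage in subinhibitory drug concentrations. Medium was cation-adjusted Mueller-Hinton broth plus 5% lysed horse blood. Each day the next inoculum came from the tube 1–2 dilutions below the MIC whose turbidity matched the growth control, for up to 50 days. Clone MICs by CLSI macrodilution; identity to the parent confirmed by SmaI PFGE.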

Streptococcus pneumoniae [14] = experiment: Antibacterial activity against macrolide-resistant Streptococcus pneumoniae 1635 harboring erm(A) gene after 32 passages and 10 compound-free subculturing by retest method; type: functional; outline: as §3
Streptococcus pyogenes [15] = experiment: Antibacterial activity against macrolide-susceptible Streptococcus pyogenes 2132 after 28 passages and 10 compound-free subculturing by retest method
Streptococcus pneumoniae [16] = experiment: Antibacterial activity against Streptococcus pneumoniae harboring erm(B) and mef(A) gene after overnight incubation by agar dilution method; type: functional; outline: as §1
Streptococcus pyogenes [17] = experiment: Antibacterial activity against macrolide-resistant Streptococcus pyogenes harboring erm(B) gene after overnight incubation by agar dilution method; type: functional; outline: as §2
Streptococcus pyogenes [18] = experiment: Antibacterial activity against Streptococcus pyogenes harboring mutation in L4 ribosomal protein after overnight incubation by agar dilution method; type: functional; outline: as §1
Streptococcus pyogenes [19] = experiment: Antibacterial activity against macrolide-susceptible Streptococcus pyogenes after overnight incubation by agar dilution method; type: functional
Outline: (§4)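 Agar dilution on Mueller-Hinton agar supplemented with 5% sheep blood, inoculum 10^4 CFU/spot, read after overnight incubation at 35°C in ambient air. Clinical isolates with defined genotypes; S. pneumoniae ATCC 49619 quality control strain included in each run. MIC50/MIC90 are MICs inhibiting 50% and 90% of isolates.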

Streptococcus pneumoniae [20] = experiment: Antibacterial activity against macrolide-resistant Streptococcus pneumoniae 2686 harboring mutation in L4 ribosomal protein after 14 passages and 10 compound-free subculturing by retest method; type: functional
Streptococcus pyogenes [21] = experiment: Antibacterial activity against macrolide-susceptible Streptococcus pyogenes 2132 after 50 passages following overnight incubation by agar dilution method
Streptococcus pneumoniae [22] = experiment: Antibacterial activity against penicillin-intermediate Streptococcus pneumoniae after overnight incubation by agar dilution method; type: functional; outline: as §4
Streptococcus pyogenes [23] = experiment: Antibacterial activity against macrolide-resistant Streptococcus pyogenes 2011 harboring mef(A) gene after 35 passages and 10 compound-free subculturing by retest method
Streptococcus pyogenes [24] = experiment: Antibacterial activity against macrolide-resistant Streptococcus pyogenes 2368 harboring erm(B) gene after 18 passages and 10 compound-free subculturing by retest method
Streptococcus pneumoniae [25] = experiment: Antibacterial activity against macrolide-resistant Streptococcus pneumoniae 24 harboring erm(B) gene after overnight incubation by agar dilution method; type: functional
Streptococcus pneumoniae [26] = experiment: Antibacterial activity against macrolide-susceptible Streptococcus pneumoniae 7127 harboring S20N mutation in L4 ribosomal protein and A105V mutation in L22 ribosomal protein after overnight incubation by agar dilution method; type: functional
Streptococcus pneumoniae [27] = experiment: Antibacterial activity against macrolide-resistant Streptococcus pneumoniae 1076 harboring erm(B) and mef(A) gene after 18 passages and 10 compound-free subculturing by retest method; type: functional; outline: as §3

CC[C@H]1OC(=O)[C@@](C)(F)C(=O)[C@H](C)[C@@H](O[C@@H]2O[C@H](C)C[C@H](N(C)C)[C@H]2O)[C@](C)(OC)C[C@@H](C)C(=O)[C@H](C)[C@H]2N(CCCCn3cc(-c4cccc(N)c4)nn3)C(=O)O[C@]12C [SOLITHROMYCIN]
MIC (Streptococcus pneumoniae [1]): 0.06 µg/mL (≈ 0.071 µM) | MIC (Streptococcus pneumoniae [2]): 0.06 µg/mL (≈ 0.071 µM) | MIC (Streptococcus pyogenes [3]): 0.016 µg/mL (≈ 0.0189 µM) | MIC (Streptococcus pyogenes [4]): 0.016 µg/mL (≈ 0.0189 µM) | MIC (Streptococcus pneumoniae [5]): 0.002 µg/mL (≈ 0.00237 µM) | MIC50 (Streptococcus pneumoniae [6]): 0.125 µg/mL (≈ 0.148 µM) | MIC90 (Streptococcus pneumoniae [6]): 0.25 µg/mL (≈ 0.296 µM) | MIC (Streptococcus pneumoniae [7]): 0.03 µg/mL (≈ 0.0355 µM) | MIC (Streptococcus pneumoniae [8]): 0.25 µg/mL (≈ 0.296 µM) | MIC50 (Streptococcus pneumoniae [9]): 0.008 µg/mL (≈ 0.00947 µM) | MIC90 (Streptococcus pneumoniae [9]): 0.06 µg/mL (≈ 0.071 µM) | MIC (Streptococcus pneumoniae [10]): 0.06 µg/mL (≈ 0.071 µM) | MIC (Streptococcus pneumoniae [11]): 0.06 µg/mL (≈ 0.071 µM) | MIC (Streptococcus pneumoniae [12]): 0.016 µg/mL (≈ 0.0189 µM) | MIC (Streptococcus pneumoniae [13]): 0.008 µg/mL (≈ 0.00947 µM) | MIC (Streptococcus pneumoniae [14]): 0.125 µg/mL (≈ 0.148 µM) | MIC (Streptococcus pyogenes [15]): 0.016 µg/mL (≈ 0.0189 µM) | MIC50 (Streptococcus pneumoniae [16]): 0.125 µg/mL (≈ 0.148 µM) | MIC90 (Streptococcus pneumoniae [16]): 0.25 µg/mL (≈ 0.296 µM) | MIC50 (Streptococcus pyogenes [17]): 0.5 µg/mL (≈ 0.592 µM) | MIC90 (Streptococcus pyogenes [17]): 1 µg/mL (≈ 1.18 µM) | MIC (Streptococcus pyogenes [18]): 0.06 µg/mL (≈ 0.071 µM) | MIC50 (Streptococcus pyogenes [19]): 0.015 µg/mL (≈ 0.0178 µM) | MIC90 (Streptococcus pyogenes [19]): 0.03 µg/mL (≈ 0.0355 µM) | MIC (Streptococcus pneumoniae [20]): 0.03 µg/mL (≈ 0.0355 µM) | MIC (Streptococcus pyogenes [21]): 0.016 µg/mL (≈ 0.0189 µM) | MIC50 (Streptococcus pneumoniae [22]): 0.03 µg/mL (≈ 0.0355 µM) | MIC90 (Streptococcus pneumoniae [22]): 0.25 µg/mL (≈ 0.296 µM) | MIC (Streptococcus pyogenes [23]): 0.06 µg/mL (≈ 0.071 µM) | MIC (Streptococcus pyogenes [24]): 8 µg/mL (≈ 9.47 µM) | MIC (Streptococcus pneumoniae [25]): 0.004 µg/mL (≈ 0.00473 µM) | MIC (Streptococcus pneumoniae [26]): 0.008 µg/mL (≈ 0.00947 µM) | MIC (Streptococcus pneumoniae [27]): 32 µg/mL (≈ 37.9 µM)
